How the values were obtained:
Experiment in all cases: PBP competition assay with Bocillin FL
Format in all cases: binding
E. coli PBP1b = molecular target: T1, E. coli PBP1b (Escherichia coli, UniProt P02919)
T1 sequence (P02919 1-844): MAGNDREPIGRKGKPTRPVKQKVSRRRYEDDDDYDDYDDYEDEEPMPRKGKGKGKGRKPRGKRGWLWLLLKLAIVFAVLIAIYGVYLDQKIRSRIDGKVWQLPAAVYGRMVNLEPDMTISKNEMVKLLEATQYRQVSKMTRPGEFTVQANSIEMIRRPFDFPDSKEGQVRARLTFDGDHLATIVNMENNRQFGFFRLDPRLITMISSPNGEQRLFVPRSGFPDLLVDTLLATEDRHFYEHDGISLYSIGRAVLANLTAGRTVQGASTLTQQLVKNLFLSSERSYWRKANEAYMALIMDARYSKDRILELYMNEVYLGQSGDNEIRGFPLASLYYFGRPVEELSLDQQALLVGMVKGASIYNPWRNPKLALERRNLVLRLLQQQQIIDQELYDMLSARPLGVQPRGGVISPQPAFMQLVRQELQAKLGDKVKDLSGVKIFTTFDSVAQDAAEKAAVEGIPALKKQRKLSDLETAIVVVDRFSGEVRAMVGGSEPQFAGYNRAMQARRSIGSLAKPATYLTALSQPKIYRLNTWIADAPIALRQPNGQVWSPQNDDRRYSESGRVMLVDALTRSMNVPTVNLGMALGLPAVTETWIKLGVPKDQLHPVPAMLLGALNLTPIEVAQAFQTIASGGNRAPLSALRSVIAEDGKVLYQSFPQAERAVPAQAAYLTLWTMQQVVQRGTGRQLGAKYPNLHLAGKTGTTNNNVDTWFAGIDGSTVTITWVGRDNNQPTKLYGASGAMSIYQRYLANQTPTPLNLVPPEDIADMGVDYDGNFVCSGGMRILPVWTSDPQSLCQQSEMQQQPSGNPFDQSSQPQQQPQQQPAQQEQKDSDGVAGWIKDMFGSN
Outline: (§1)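 E. coli K-12 or P. aeruginosa 1771 grown in BHI at 35°C to A600 ~1.5. Cells in 50 mM phosphate pH 7.0 were French-pressed; membranes pelleted at 150,000 × g. Membranes (10–20 μg protein) were pre-incubated with test compound 10 min at 30°C, then Bocillin FL (100 μM final) 20 min. SDS-PAGE, fluorescence scan. IC50 in μg/ml from ≥8 concentrations versus no-drug control.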

E. coli PBP2 = molecular target: T2, E. coli PBP2 (Escherichia coli, UniProt P0AD65)
T2 sequence (P0AD65 1-633): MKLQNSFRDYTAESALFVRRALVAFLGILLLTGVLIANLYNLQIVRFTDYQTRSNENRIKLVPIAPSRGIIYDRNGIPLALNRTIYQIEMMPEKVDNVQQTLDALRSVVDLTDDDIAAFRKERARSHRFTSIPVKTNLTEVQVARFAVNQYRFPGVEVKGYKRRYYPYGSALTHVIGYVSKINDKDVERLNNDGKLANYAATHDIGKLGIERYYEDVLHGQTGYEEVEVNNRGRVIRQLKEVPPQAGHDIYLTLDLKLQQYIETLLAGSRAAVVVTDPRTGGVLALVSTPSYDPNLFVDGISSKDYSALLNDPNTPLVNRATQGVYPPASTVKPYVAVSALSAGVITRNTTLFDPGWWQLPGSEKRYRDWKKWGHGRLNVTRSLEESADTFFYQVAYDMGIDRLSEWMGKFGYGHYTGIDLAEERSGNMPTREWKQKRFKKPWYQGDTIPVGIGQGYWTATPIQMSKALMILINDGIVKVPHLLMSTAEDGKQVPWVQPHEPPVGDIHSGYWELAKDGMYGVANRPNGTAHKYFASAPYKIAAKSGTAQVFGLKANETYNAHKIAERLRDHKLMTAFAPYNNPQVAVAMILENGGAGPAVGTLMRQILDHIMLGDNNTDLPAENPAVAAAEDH
Outline: as §1

E. coli PBP3 = molecular target: T3, E. coli PBP3 (Escherichia coli, UniProt P0AD68)
T3 sequence (P0AD68 1-588): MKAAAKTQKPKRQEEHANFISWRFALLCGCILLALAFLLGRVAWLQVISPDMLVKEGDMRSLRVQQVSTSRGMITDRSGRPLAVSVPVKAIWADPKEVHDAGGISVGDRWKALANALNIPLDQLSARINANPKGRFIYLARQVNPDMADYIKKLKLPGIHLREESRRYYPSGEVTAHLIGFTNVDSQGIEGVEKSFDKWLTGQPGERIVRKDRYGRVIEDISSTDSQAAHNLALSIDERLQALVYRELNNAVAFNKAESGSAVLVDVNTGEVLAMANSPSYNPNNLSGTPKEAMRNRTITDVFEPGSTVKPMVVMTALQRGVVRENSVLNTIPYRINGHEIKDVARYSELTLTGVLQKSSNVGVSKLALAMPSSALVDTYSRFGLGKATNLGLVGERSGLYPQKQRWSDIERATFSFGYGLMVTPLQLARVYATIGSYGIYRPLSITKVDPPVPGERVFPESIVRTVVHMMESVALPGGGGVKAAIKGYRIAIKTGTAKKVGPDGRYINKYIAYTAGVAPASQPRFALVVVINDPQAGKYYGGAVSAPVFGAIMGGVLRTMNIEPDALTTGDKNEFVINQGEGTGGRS
Outline: as §1

P. aeruginosa PBP2 = molecular target: T4, P. aeruginosa PBP2 (Pseudomonas aeruginosa, UniProt Q9X6V3)
T4 sequence (Q9X6V3 1-646): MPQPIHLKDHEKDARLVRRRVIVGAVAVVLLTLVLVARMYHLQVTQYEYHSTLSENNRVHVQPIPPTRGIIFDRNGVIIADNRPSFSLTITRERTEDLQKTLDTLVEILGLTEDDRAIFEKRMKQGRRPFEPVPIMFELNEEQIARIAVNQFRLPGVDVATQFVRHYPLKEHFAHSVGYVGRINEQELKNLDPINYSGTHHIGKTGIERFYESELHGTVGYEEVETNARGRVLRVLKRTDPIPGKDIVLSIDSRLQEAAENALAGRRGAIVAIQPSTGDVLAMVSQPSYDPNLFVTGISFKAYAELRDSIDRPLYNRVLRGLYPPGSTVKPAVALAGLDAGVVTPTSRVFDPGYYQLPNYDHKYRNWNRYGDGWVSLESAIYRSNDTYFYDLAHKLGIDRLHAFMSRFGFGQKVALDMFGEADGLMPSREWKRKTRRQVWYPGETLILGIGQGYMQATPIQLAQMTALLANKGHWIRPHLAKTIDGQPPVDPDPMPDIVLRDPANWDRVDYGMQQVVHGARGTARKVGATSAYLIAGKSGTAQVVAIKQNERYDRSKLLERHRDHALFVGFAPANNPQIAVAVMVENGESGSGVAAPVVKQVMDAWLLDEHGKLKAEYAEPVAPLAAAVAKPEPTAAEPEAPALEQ
Outline: as §1

Row | Compound | IC50 (E. coli PBP1b) | IC50 (E. coli PBP2) | IC50 (E. coli PBP3) | IC50 (P. aeruginosa PBP2)
1 | NC(=O)[C@@H]1CC[C@@H]2CN1C(=O)N2OS(=O)(=O)O [AVI, avibactam] | > 49 µM | 3.47 µM | > 49 µM | 4.15 µM
2 | CC(C)(O/N=C(\C(=O)N[C@@H]1C(=O)N2C(C(=O)[O-])=C(C[n+]3ccccc3)CS[C@H]12)c1csc(N)n1)C(=O)O [CAZ, ceftazidime] | 14.6 µM | > 45.7 µM | 0.366 µM | > 45.7 µM
3 | CC1(C)S[C@@H]2[C@H](/N=C/N3CCCCCC3)C(=O)N2[C@H]1C(=O)O [MEC, amdinocillin] | > 39.9 µM | 0.0615 µM | > 39.9 µM | 0.645 µM
